In brackets after ≈: the same amount, converted by molar mass. Activity calls are given as the source filed them. The rule behind the calls is not given here.
Legend:
Staphylococcus aureus [1] = test: Antibacterial activity against methicillin-resistant Staphylococcus aureus isolate CBD 635 at 50 ug per disc by Kirby-Bauer disc diffusion assay; type: functional; settings: read-out: DIZ
Outline: (§1)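 Kirby-Bauer disk diffusion with 50 µg compound per 6 mm paper disk. Organisms were grown and plated by an earlier method. The zone-of-inhibition diameter was recorded to the nearest mm and averaged over three independent experiments. No zone was reported as 6 mm, the disk diameter.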

[2] = Antibacterial activity against Bartonella henselae ATCC 49882 after 7 days by agar dilution method; type: functional, Bartonella henselae str. Houston-1; settings: ATCC 49882, 168 h
Outline: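 Agar dilution on chocolate agar containing compound at 10.0, 1.0 and 0.1 µg/ml, with 2-fold steps at and below 1.0 µg/ml for compounds active there. Controls were DMSO-only and drug-free plates. 25 µl of a McFarland 2.0 suspension in heart infusion broth was spotted and incubated 7 days at 37 °C in 5% CO2. Growth was scored +/− on duplicate plates; triplicate results were averaged.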

Staphylococcus aureus [3] = test: Antibacterial activity against methicillin-resistant Staphylococcus aureus isolate CBD 635; type: functional
Outline: (§2)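 MIC against S. aureus strains was run by an earlier published procedure, tested in triplicate. Values were averaged and expressed as µg/ml of compound.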

Staphylococcus aureus [4] = test: Antibacterial activity against methicillin-susceptible Staphylococcus aureus SH1000; type: functional
Outline: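 MIC in µg/ml, tested in triplicate and averaged, with ciprofloxacin as positive control.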

Bartonella quintana = test: Antibacterial activity against Bartonella quintana ATCC VR358 at 20 ug per disc after 7 days by Kirby-Bauer disc diffusion assay; type: functional; settings: ATCC VR358, 168 h, read-out: DIZ
Outline: (§3)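 Each paper disk was loaded with 20 µl of a 1 mg/ml solution, dried for 20 min and stored desiccated at 4 °C. Growth from 4-day plates was suspended in heart infusion broth to McFarland 2.0 and swabbed onto chocolate agar (heart infusion agar base with 5% bovine hemoglobin). Plates were incubated 1 week at 37 °C in 5% CO2. Zone diameter was read to the nearest mm, in triplicate and averaged.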

Bartonella elizabethae = test: Antibacterial activity against Bartonella elizabethae F9251 at 20 ug per disc after 7 days by Kirby-Bauer disc diffusion assay; type: functional; settings: F9251, 168 h, read-out: DIZ; outline: as §3
[5] = Antibacterial activity against Bartonella henselae Houston-1 infected in human HMEC1 cells assessed as intracellular bacterial load at 1 ug/mL incubated for 96 hrs followed by compound washout measured after 7 days relative to control; type: functional, Bartonella henselae str. Houston-1
Outline: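 HMEC-1 cells grown in MCDB131 with 10% FBS, EGF and hydrocortisone were infected with B. henselae Houston-1 at MOI 100 for 4 h. Extracellular bacteria were killed with gentamicin (200 µg/ml, 1 h), then compound was added at 0.1 or 1.0 µg/ml for 96 h. After washing, cells were lysed with 0.1% saponin and lysates plated on chocolate agar for 7 days. CFU are given as a percentage of the media-only control.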

[6] = Antibacterial activity against Bartonella henselae ATCC 49882 at 20 ug per disc after 7 days by Kirby-Bauer disc diffusion assay; type: functional, Bartonella henselae str. Houston-1; settings: ATCC 49882, 168 h, read-out: DIZ; outline: as §3
Staphylococcus aureus [7] = test: Antibacterial activity against methicillin-resistant Staphylococcus aureus ATCC 43300; type: functional; outline: as §2
Bacillus anthracis = test: Antibacterial activity against Bacillus anthracis sterne at 50 ug per disc by Kirby-Bauer disc diffusion assay; type: functional; settings: read-out: DIZ; outline: as §1
Bartonella vinsonii = test: Antibacterial activity against Bartonella vinsonii ATCC VR152 at 20 ug per disc after 7 days by Kirby-Bauer disc diffusion assay; type: functional; settings: ATCC VR152, 168 h, read-out: DIZ; outline: as §3
Escherichia coli [8] = test: Antibacterial activity against Escherichia coli DH5alpha at 50 ug per disc by Kirby-Bauer disc diffusion assay; type: functional; settings: DH5[alpha], read-out: DIZ
Outline: (§4)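 Disks carried 50 µg of compound. Zone diameter was measured to the nearest mm and averaged over three independent experiments. A value of 6 mm, the disk diameter, was recorded where no inhibition was seen.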

Enterococcus faecalis = test: Antibacterial activity against Enterococcus faecalis DS16 at 50 ug per disc by Kirby-Bauer disc diffusion assay; type: functional; settings: read-out: DIZ; outline: as §4
Bartonella henselae = test: Antibacterial activity against Bartonella henselae infected in african green monkey Vero cells by immunofluorescence staining; type: functional
Escherichia coli [9] = test: Inhibition of Escherichia coli DNA gyrase-mediated formation of supercoiled form of pUC19 at 1 to 100 ug/mL by gel electrophoresis
Outline: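 Relaxed circular pUC19 was incubated with purified E. coli DNA gyrase and compound for 1 h at 37 °C. Relaxed and supercoiled DNA were resolved and quantified by gel electrophoresis.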

| Structure (SMILES) | zone of inhibition at 50 µg/disc (Staphylococcus aureus [1]) [mm] | MIC [2] [µg/mL] | MIC (Staphylococcus aureus [3]) [µg/mL] | MIC (Staphylococcus aureus [4]) [µg/mL] | zone of inhibition at 20 µg/disc (Bartonella quintana) [mm] | zone of inhibition at 20 µg/disc (Bartonella elizabethae) [mm] | Activity [5] | zone of inhibition at 20 µg/disc [6] [mm] | MIC (Staphylococcus aureus [7]) [µg/mL] | zone of inhibition at 50 µg/disc (Bacillus anthracis) [mm] | zone of inhibition at 20 µg/disc (Bartonella vinsonii) [mm] | zone of inhibition at 50 µg/disc (Escherichia coli [8]) [mm] | zone of inhibition at 50 µg/disc (Enterococcus faecalis) [mm] | MIC (Bartonella henselae) [µg/mL] | gyrase inhibition (active/inactive) (Escherichia coli [9]) |
| --- | --- | --- | --- | --- | --- | --- | --- | --- | --- | --- | --- | --- | --- | --- | --- |
| CCCC(=O)N1CCN(c2cc3c(cc2F)c(=O)c(C(=O)O)cn3C2CC2)CC1 | 6 | 0.5 (≈ 1.25 µM) | > 100 | > 100 | 29 | 42 | <=10% | 34 | > 100 | 86 | 44 | 48 | 40 |  |  |
| CCCCCCCC(=O)N1CCN(c2cc3c(cc2F)c(=O)c(C(=O)O)cn3C2CC2)CC1 | 6 | 10 (≈ 21.9 µM) | > 100 | 25 (≈ 54.6 µM) | 14 | 14 |  | 16 | 25 (≈ 54.6 µM) | 65 | 15 | 6 | 29 |  |  |
| CCCCCCC(=O)N1CCN(c2cc3c(cc2F)c(=O)c(C(=O)O)cn3C2CC2)CC1 | 30 | 10 (≈ 22.5 µM) | > 100 | 25 (≈ 56.4 µM) | 20 | 20 |  | 28 | > 100 | 71 | 22 | 45 | 36 |  |  |
| CC1COc2c(N3CCN(C)CC3)c(F)cc3c(=O)c(C(=O)O)cn1c23 (stereo not given) [OFLOXACIN] |  |  |  |  |  |  |  |  |  |  |  |  |  | 5.6 (≈ 15.5 µM) |  |
| CC(CC(=O)N1CCN(c2cc3c(cc2F)c(=O)c(C(=O)O)cn3C2CC2)CC1)CC(C)(C)C (stereo not given) | 35 | 1 (≈ 2.12 µM) | > 100 | 25 (≈ 53 µM) | 7 | 8 |  | 15 | > 100 | 80 | 10 | 6 | 25 |  | Active |
| C[C@H]1COc2c(N3CCN(C)CC3)c(F)cc3c(=O)c(C(=O)O)cn1c23.C[C@H]1COc2c(N3CCN(C)CC3)c(F)cc3c(=O)c(C(=O)O)cn1c23.O [LEVOFLOXACIN] |  |  |  |  |  |  |  |  |  |  |  |  |  | 0.84 |  |
| CCCCCCCCC(=O)N1CCN(c2cc3c(cc2F)c(=O)c(C(=O)O)cn3C2CC2)CC1 | 22 | 10 (≈ 21.2 µM) | > 100 | 10 (≈ 21.2 µM) | 11 | 12 |  | 6 | 10 (≈ 21.2 µM) | 55 | 14 | 30 | 23 |  |  |
| CCCCC(CC)C(=O)N1CCN(c2cc3c(cc2F)c(=O)c(C(=O)O)cn3C2CC2)CC1 (stereo not given) | 26 |  | > 100 | 10 (≈ 21.9 µM) | 6 | 12 |  | 12 | > 100 | 65 | 15 | 6 | 28 |  |  |
